From ChEMBL document CHEMBL5376017, “Glucosamine substituted sulfonylureas: IRS-PI3K-PKC-AKT-GLUT4 insulin signalling pathway intriguing agent” (RSC Med Chem, 2024)
The source made the active and inactive calls. The calls are words filed in the database; no cut-off is given here.

Assays:
[1] = tested on: Soleus muscle; assay: Upregulation of IRS-1 expression in insulin resistant Sprague-Dawley rat soleus muscle at 1 to 2 uM incubated for 24 hrs by qRT-PCR analysis; type: functional, tissue-based; conditions: dose 1-2 µM
Outline: (§1)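 Isolated rat soleus muscle in gassed (95% O2–5% CO2) Krebs–Henseleit buffer. Insulin resistance induced in four steps: KHB with 0.1% BSA and 1 mM pyruvate for 24 h at 37 °C, then high glucose/insulin for 24 h, then 25 mM glucose for 5 h, then insulin for 30 min. Tissue then exposed in KHB for 24 h. qPCR normalized to β-/γ-actin geometric mean. Mean ± SEM, ANOVA/Duncan.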

[2] = tested on: Soleus muscle; assay: Upregulation of PI3K expression in insulin resistant Sprague-Dawley rat soleus muscle at 1 to 2 uM incubated for 24 hrs by qRT-PCR analysis; type: functional, tissue-based; conditions: dose 1-2 µM; outline: as §1
[3] = tested on: L6; assay: Upregulation of PI3K expression in insulin resistant myotube differentiated rat L6 cells at 1 to 2 uM incubated for 24 hrs by qRT-PCR analysis; type: functional, cell-based; conditions: dose 1-2 µM
Outline: (§2)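 L6 myoblasts differentiated to myotubes in DMEM with 2% horse serum for 7 days, 2 × 10^4 cells per well. Insulin resistance induced in three steps: 25 mM glucose plus insulin for 24 h, then 5 mM glucose without insulin for 5 h, then insulin for 30 min. Compounds in DMEM with 2% inactivated FBS for 24 h. qPCR normalized to geometric mean of β-actin and γ-actin. Mean ± SEM, one-way ANOVA with Duncan test.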

[4] = tested on: Soleus muscle; assay: Upregulation of GLUT4 expression in insulin resistant Sprague-Dawley rat soleus muscle at 1 to 2 uM incubated for 24 hrs by qRT-PCR analysis; type: functional, tissue-based; conditions: dose 1-2 µM; outline: as §1
[5] = tested on: L6; assay: Upregulation of IRS-1 expression in insulin resistant myotube differentiated rat L6 cells at 1 to 2 uM incubated for 24 hrs by qRT-PCR analysis; type: functional, cell-based; conditions: dose 1-2 µM; outline: as §2
[6] = tested on: L6; assay: Upregulation of PKB/AKT2 expression in insulin resistant myotube differentiated rat L6 cells at 2 uM incubated for 24 hrs by qRT-PCR analysis; type: functional, cell-based; outline: as §2
[7] = tested on: Soleus muscle; assay: Downregulation of PKC-alpha expression in insulin resistant Sprague-Dawley rat soleus muscle at 1 to 2 uM incubated for 24 hrs by qRT-PCR analysis; type: functional, tissue-based; conditions: dose 1-2 µM; outline: as §1
[8] = Cytotoxicity against rat L6 cells assessed as cell viability at 50 to 250 uM incubated for 24 hrs by MTT assay relative to control; type: toxicity, cell-based; conditions: dose 50-250 µM, read-out: Activity
Outline: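 Rat L6 myoblasts, 2 × 10^4 cells per mL, allowed to attach, then exposed for 24 h to five concentrations (50–250 μM) from DMSO stocks; 0.1% DMSO as negative control. MTT at 0.5 mg mL−1 added for 4 h, formazan dissolved in DMSO, absorbance read at 570 nm. Viability calculated against control. Triplicate wells, three independent experiments.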

[9] = tested on: L6; assay: Upregulation of GLUT4 expression in insulin resistant myotube differentiated rat L6 cells at 1 to 2 uM incubated for 24 hrs by qRT-PCR analysis; type: functional, cell-based; conditions: dose 1-2 µM; outline: as §2
[10] = tested on: Soleus muscle; assay: Upregulation of PKB/AKT2 insulin resistant Sprague-Dawley rat soleus muscle at 2 uM incubated for 24 hrs by qRT-PCR analysis; type: functional, tissue-based; outline: as §1
[11] = tested on: L6; assay: Downregulation of PKC-alpha expression in insulin resistant myotube differentiated rat L6 cells at 1 to 2 uM incubated for 24 hrs by qRT-PCR analysis; type: functional, cell-based; conditions: dose 1-2 µM; outline: as §2
[12] = tested on: Soleus muscle; assay: Downregulation of PKC-alpha expression in insulin resistant Sprague-Dawley rat soleus muscle incubated for 24 hrs by qRT-PCR analysis; type: functional, tissue-based; outline: as §1
[13] = tested on: L6; assay: Downregulation of PKC-alpha expression in insulin resistant myotube differentiated rat L6 cells incubated for 24 hrs by qRT-PCR analysis; type: functional, cell-based; outline: as §2
[14] = tested on: L6; assay: Upregulation of IRS-1 expression in insulin resistant myotube differentiated rat L6 cells incubated for 24 hrs by qRT-PCR analysis; type: functional, cell-based; outline: as §2
[15] = tested on: L6; assay: Upregulation of PKB/AKT2 expression in insulin resistant myotube differentiated rat L6 cells incubated for 24 hrs by qRT-PCR analysis; type: functional, cell-based; outline: as §2
[16] = tested on: Soleus muscle; assay: Upregulation of PI3K expression in insulin resistant Sprague-Dawley rat soleus muscle incubated for 24 hrs by qRT-PCR analysis; type: functional, tissue-based; outline: as §1
[17] = tested on: Soleus muscle; assay: Upregulation of GLUT4 expression in insulin resistant Sprague-Dawley rat soleus muscle incubated for 24 hrs by qRT-PCR analysis; type: functional, tissue-based; outline: as §1
[18] = tested on: L6; assay: Upregulation of GLUT4 expression in insulin resistant myotube differentiated rat L6 cells incubated for 24 hrs by qRT-PCR analysis; type: functional, cell-based; outline: as §2

Row | Compound | Activity [1] | Activity [2] | Activity [3] | Activity [4] | Activity [5] | Activity [6] | Activity [7] | viability at 24 h, up to 250 µM [8] [%] | Activity [9] | Activity [10] | Activity [11] | Activity [12] | Activity [13] | Activity [14] | Activity [15] | Activity [16] | Activity [17] | Activity [18]
1 | CC(=O)OC[C@H]1OC(OC(C)=O)[C@H](NC(=O)NS(=O)(=O)c2ccc(Cl)cc2)[C@@H](OC(C)=O)[C@@H]1OC(C)=O (some centres undefined) | Active | Active | Active | Active | Active | Active | Active | 50 | Active | Active | Active | – | – | – | – | – | – | –
2 | Cc1ccc(S(=O)(=O)NC(=O)N[C@H]2C(O)O[C@H](CO)[C@@H](O)[C@@H]2O)cc1 (some centres undefined) | Active | Active | Active | Active | Active | Active | Active | 50 | Active | Active | Active | – | – | – | – | – | – | –
3 | CC(=O)OC[C@H]1OC(OC(C)=O)[C@H](NC(=O)NS(=O)(=O)c2ccccc2)[C@@H](OC(C)=O)[C@@H]1OC(C)=O (some centres undefined) | Active | Active | Active | Active | Active | Active | Active | 50 | Active | Active | Active | – | – | – | – | – | – | –
4 | CC(=O)OC[C@H]1OC(OC(C)=O)[C@H](NC(=O)NS(=O)(=O)c2ccc(C)cc2)[C@@H](OC(C)=O)[C@@H]1OC(C)=O (some centres undefined) | Active | Active | Active | Active | Active | Active | Active | 50 | Active | Active | Active | – | – | – | – | – | – | –
5 | O=C(N[C@H]1C(O)O[C@H](CO)[C@@H](O)[C@@H]1O)NS(=O)(=O)c1ccccc1 (some centres undefined) | Active | Active | Active | Active | Active | Active | Active | < 50 | Active | Active | Active | – | – | – | – | – | – | –
6 | O=C(N[C@H]1C(O)O[C@H](CO)[C@@H](O)[C@@H]1O)NS(=O)(=O)c1ccc(Cl)cc1 (some centres undefined) | Active | Active | Active | Active | Active | Active | Active | 50 | Active | Active | Active | – | – | – | – | – | – | –
7 | CN(C)C(=N)NC(=N)N | – | – | – | – | – | – | – | – | – | – | – | Active | Active | Active | Active | Active | Active | Active
8 | CCC1=C(C)CN(C(=O)NCCc2ccc(S(=O)(=O)NC(=O)N[C@H]3CC[C@H](C)CC3)cc2)C1=O | – | – | – | – | – | – | – | – | – | – | – | Active | Active | Active | Active | Active | Active | –
